Data set [1] concerns L1210. The experiment in a line: Compound was evaluated for the inhibition of DNA synthesis in leukemia L1210 cells. The format is functional. The following applies: Mus musculus, read-out: ED50 (the source's name). The essentials:
(§1)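 Actively growing L1210 cells exposed to drug for 3 h; drug dissolved first in Me₂SO, final 1% Me₂SO. Read-out is incorporation of [³H]thymidine into DNA or [³H]uridine into RNA. ED50 is the concentration giving 50% inhibition.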

For data set [2], the system named is L1210. Nature of the data set: Compound was evaluated for the inhibition of RNA synthesis in leukemia L1210 cells. The format is functional. The following applies: Mus musculus, read-out: ED50 (the source's name). The essentials: as §1
Data set [3] can be described thus: Compound was evaluated for the percentage of hydrolysis of compound 2 formed at pH of 2. The class given is ADME. As to conditions: pH 2. The essentials:
(§2)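 Stock solutions at 0.6 mg/mL in CH3CN (or CH3OH) were diluted 1:1 with phosphate buffer (pH 7), citrate buffer (pH 4) or 0.1 N HCl-KCl (pH 2). They were held at 23 °C for 22 h, then analysed by reverse-phase HPLC in 0.1 M NaH2PO4-CH3CN (75:25) with 254 nm absorbance. Each value is the amount detected at that time divided by the total detected at start.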

Data set [4] is described as follows: Compound was evaluated for the percentage of hydrolysis of compound 2 formed at pH of 4. The format is ADME. As to conditions: pH 4. An outline of the steps:
as §2

The nature of data set [5]: Compound was evaluated for the percentage of hydrolysis of compound 2 formed at pH of 7. The class given is ADME. The following applies: pH 7. An outline of the steps: as §2
The nature of data set [6]: Compound was evaluated for the percentage of hydrolysis product (aglycon) formed at pH of 2. The format is ADME. The following applies: pH 2. An outline of the steps:
as §2

A short description of data set [7]: Compound was evaluated for the percentage of hydrolysis product (aglycon) formed at pH of 4. The class given is ADME. The following applies: pH 4. An outline of the steps:
as §2

A short description of data set [8]: Compound was evaluated for the percentage of hydrolysis product (aglycon) formed at pH of 7. The class given is ADME. The following applies: pH 7. An outline of the steps:
as §2

A short description of data set [9]: Compound was evaluated for the overall absorbance loss at pH of 2. The following applies: pH 2. The class given is ADME. An outline of the steps: as §2
Data set [10] can be described thus: Compound was evaluated for the overall absorbance loss at pH of 4. The format is ADME. The following applies: pH 4. An outline of the steps: as §2
Data set [11] in a line: Compound was evaluated for the overall absorbance loss at pH of 7. The format is ADME. As to conditions: pH 7. The essentials:
as §2

A short description of data set [12]: Compound was evaluated for its stability after 22 hr in solution at pH of 2. The class given is physicochemical. The following applies: pH 2, read-out: Recovery. The essentials: as §2
Data set [13] in a line: Compound was evaluated for the change in Tm of isolated helical DNA in solution. The format is ADME. The essentials:
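Thermal denaturation of calf thymus DNA, 5.2 × 10⁻⁵ M (P), with drug at 5.2 × 10⁻⁶ M, in 0.01 M phosphate buffer pH 7 with EDTA and 5% Me₂SO. ΔTm = Tm of DNA–drug complex minus Tm of DNA alone.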

Data set [14] is filed under the species Mus musculus. Nature of the data set: Compound was evaluated for the antitumor efficacy at optimal dose against P388 in mice. The class given is functional. An outline of the steps:
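Mice given 10⁶ P388 leukemia cells ip on day 0, then dosed ip on day 1 at the optimal dose. Efficacy expressed as % T/C, the mean survival time of treated over control mice; ≥120% counts as active.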

The test system of data set [15] is P388/S. Nature of the data set: Compound was evaluated for the growth inhibition of P388/S cells. The class given is functional, cell-based. As to conditions: Mus musculus. An outline of the steps:
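P388/S is the sensitive line routinely used in screening. Cells were exposed to drug for 48 h before IC50 was determined.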

Data set [16] deals with HeLa. Nature of the data set: (§3) Compound was evaluated for the inhibition of colony formation in HeLa cells. The format is functional, Mus musculus. The following applies: Homo sapiens, read-out: ID50 (the source's name). The essentials:
(§4)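 Exponentially growing HeLa cells exposed to drug for 24 h, then plated at 50 cells/mL in drug-free medium. Colonies grown 7–10 days at 37 °C in humidified 95:5 air/CO₂, then scored. ID50 is the concentration giving 50% inhibition of colony growth.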

Data set [17] concerns P388. The experiment in a line: Compound was evaluated for the growth inhibition of P388/S, cells. As to conditions: Mus musculus. The format is functional, cell-based. The essentials: (§5)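 Growth of P388/S cells, the routine screening line, and of the P388/ADR resistant subline measured after 48-h drug exposure. IC50 is the concentration giving 50% growth inhibition.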
Data set [18] is described as follows: Compound was evaluated for the percentage of hydrolysis product formed at pH of 2. The format is ADME. The following applies: pH 2. The essentials:
as §2

The nature of data set [19]: Compound was evaluated for the percentage of hydrolysis product formed at pH of 4. The class given is ADME. As to conditions: pH 4. An outline of the steps:
as §2

Data set [20] can be described thus: Compound was evaluated for its stability after 22 hr in solution at pH of 4. The following applies: pH 4, read-out: Recovery. The format is physicochemical. The essentials: as §2
Data set [21] in a line: Compound was evaluated for its stability after 22 hr in solution at pH of 7. The following applies: pH 7, read-out: Recovery. The format is physicochemical. An outline of the steps:
as §2

Data set [22] is described as follows: Compound was evaluated for the percentage of hydrolysis product formed at pH of 7. The class given is ADME. As to conditions: pH 7. The essentials: as §2
Data set [23] can be described thus: Partition coefficient in octanol-phosphate buffer at pH 7.4. The class given is physicochemical. An outline of the steps:
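Drug partitioned between octanol and phosphate buffer pH 7.4. Concentrations in each phase measured by UV absorbance; log P is the log of organic-phase over aqueous-phase concentration.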

Data set [24] has as its system HeLa. Described as §3. The following applies: Homo sapiens, read-out: ID50 (the source's name). The class given is functional. The essentials:
as §4

Data set [25] deals with P388/ADR. Nature of the data set: Compound was evaluated for the growth inhibition of P388/ADR cells. The class given is functional, cell-based. As to conditions: Mus musculus. The essentials:
as §5

Data set [26] in a line: Resistance index was measured as ratio of IC50 of P388/ADR to that of P388/S.

Values after ≈ are worked out from the molar mass of the structure shown. Values joined by “and” are separate entries in the source; they are usually repeats but may differ in a detail not shown here. Equal entries are not always repeated.

Take `COc1cccc2c1C(=O)c1c(O)c3c(c(O)c1C2=O)C[C@@](O)(C(=O)CO)C[C@@H]3OC1CC2C(OC(CO)N2CCO)C(C)O1` (stereo partly specified): the values for the EC50 in data set [1] and in [2] were 650 nM and 120 nM, respectively.

For orientation: T/C means the result in the treated group divided by that in the control group, in per cent. Consider `COc1cccc2c1C(=O)c1c(O)c3c(c(O)c1C2=O)C[C@@](O)(C(=O)CO)C[C@@H]3OC1CC(N2CCOCC2C#N)C(O)C(C)O1` (stereo partly specified), for which the Hydrolysis is given as 7% in data set [3]; 8% in data set [4]; 0.8% in data set [5]; 8% in [6]; 0.1% in [7]; 0.3% in [8]. Also, the figures for the Absorbance in [9], in [10] and in data set [11] were 67%, 37% and 17%, respectively. Further, in data set [12], the remaining at 22 h is 10%. Besides, the “Change in Tm” value in data set [13] was 8.7. Moreover, the EC50 in [1] was determined as 3 nM; in [2], 0.53 nM. Further, the T/C in data set [14] was 262% and 233%. In data set [15], this molecule showed an IC50 of 0.16 nM.

Take `COc1cccc2c1C(=O)c1c(O)c3c(c(O)c1C2=O)C[C@@](O)(C(=O)CO)C[C@@H]3O[C@H]1C[C@H](N)[C@H](O)[C@H](C)O1` [DOXORUBICIN]: the “Change in Tm” value in data set [13] was 12.8. Further, the values for the IC50 in [16] and in [17] were 0.019 µg/mL (≈ 0.035 µM) and 68 nM, respectively. Besides, the values for the EC50 in [1] and in data set [2] were 1600 nM and 580 nM, respectively. Also, the T/C in data set [14] was 182% and 273%.

With `COc1cccc2c1C(=O)c1c(O)c3c(c(O)c1C2=O)C[C@@](O)(C(=O)CO)C[C@@H]3OC1CC(N2CCOCC2)C(O)C(C)O1` (stereo partly specified), the Hydrolysis in data set [18], in data set [19] and in data set [22] was less than 1% in each case. Also, the Absorbance in data set [9] is reported as 4%; in [10] it was 12%; in [11], 4%. For the same molecule, the remaining at 22 h in data set [12] is 96%; in data set [20], 88%; in [21], 90%.

As usually defined, the logD is the decadic logarithm of the distribution of all forms, ionised or not, between an organic phase and buffer at a given pH. High values mean higher lipophilicity, low ones lower lipophilicity. Regarding `COc1cccc2c1C(=O)c1c(O)c3c(c(O)c1C2=O)C[C@@](O)(C(=O)CO)C[C@@H]3OC1CC(NCCO)C(O)C(C)O1` (stereo partly specified), in data set [23], the logD was 0.19. Moreover, the “Change in Tm” value in data set [13] came to 10.7. The IC50 worked out at 0.031 µg/mL (≈ 0.0528 µM) in [24], 3900 nM in data set [25] and 230 nM in data set [17]. In addition, the EC50 turned out to be 5200 nM in data set [1] and 810 nM in [2]. In addition, the T/C in data set [14] is 157% and 205%. Besides, in data set [26], the Ratio came out at 17.

Source of the values: ChEMBL document CHEMBL1123258 (J Med Chem, 1986).
